High-throughput results from PubChem BioAssay.
ABCB1 inh = ABCB1 efflux pump inhibitors, primary screen, cell-based, multiplex, flow cytometry, ABCG2 counter-screen | inhibition, % at 6.6 µM | CCRF-Adr cells, JC-1 efflux | 190,000 tested, 0.067% active; in the data active = inhibition above about 40%;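 note: 0% = vehicle and 100% = reference inhibitor; higher value means more JC-1 retained so stronger ABCB1 efflux block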
ABCG2 block = ABCG2 efflux pump inhibitors, primary screen, multiplex with ABCB1, IgMXP3 cells, flow cytometry. AID 1325, 2008. JC-1 efflux. inhibition, % at 6.6 µM. Broad substrate specificity ATP-binding cassette transporter ABCG2 (Homo sapiens), Q9UNQ0. 190,000 tested, 0.1% active;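 active = inhibition above 80%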;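 note: 0% = DMSO and 100% = nicardipine control wells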
Target sequence (Q9UNQ0 whole entry, looked up): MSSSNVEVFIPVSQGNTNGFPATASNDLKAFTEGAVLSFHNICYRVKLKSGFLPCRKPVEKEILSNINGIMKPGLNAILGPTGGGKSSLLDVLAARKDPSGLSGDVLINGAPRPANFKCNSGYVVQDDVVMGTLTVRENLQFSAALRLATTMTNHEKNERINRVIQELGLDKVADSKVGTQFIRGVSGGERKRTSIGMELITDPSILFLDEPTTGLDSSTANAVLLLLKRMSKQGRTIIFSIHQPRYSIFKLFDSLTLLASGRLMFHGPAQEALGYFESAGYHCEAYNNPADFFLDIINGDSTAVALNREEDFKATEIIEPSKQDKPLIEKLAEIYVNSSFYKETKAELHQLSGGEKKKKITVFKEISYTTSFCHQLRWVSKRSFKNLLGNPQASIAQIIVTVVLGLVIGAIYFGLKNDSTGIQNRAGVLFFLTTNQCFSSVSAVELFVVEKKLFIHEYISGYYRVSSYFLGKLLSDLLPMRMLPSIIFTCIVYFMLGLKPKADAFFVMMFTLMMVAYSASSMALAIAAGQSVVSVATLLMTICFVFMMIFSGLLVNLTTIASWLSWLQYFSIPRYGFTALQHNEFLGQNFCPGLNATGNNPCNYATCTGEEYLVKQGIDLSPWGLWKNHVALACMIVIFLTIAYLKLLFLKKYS
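test system = two drug-resistant human cell lines, ABCG2 and ABCB1 | amount = 3 million cells/mL final, two lines in 1:1 ratio | reagent = JC-1 transporter substrate | doses = one concentration, 6.6 µM final | incubation = 10 min at 25 °C | signal = flow cytometric JC-1 green MFI at 530 nm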
WT yeast gro inh = growth inhibition of WT strain, primary screen, mitochondrial fusion inhibitor project, WT and mutant strains, chemical genetic; 190,000 tested, 2.1% active; mitochondrial fusion phenotypic screen; inhibition, % at 10 µM; in the data active = inhibition above about 58%; tested in S. cerevisiae
RAM network inh = inhibitors of the yeast RAM network, primary screen, dse1pr::URA3 reporter, 5-FOA selection; S. cerevisiae dse1pr::URA3 reporter, 5-FOA growth OD615, 2 d; analog-sensitive cbk1-as2 kinase mutant strain; 190,000 tested, 1.8% active; AID 868, 2007; inhibition, % at 50 µM;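 active = inhibition above a set limit, 3 SD over mean compound inhibition, cut at about 8.4% in these data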;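 note: 0% = DMSO-only wells with no growth and 100% = 10 µM 1-NA-PP1 full growth; inhibition rescues growth on 5-FOA so higher OD means more RAM inhibition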
Lmaj promast = Leishmania major promastigote growth inhibition, primary screen. Leishmania major promastigotes, resazurin fluorescence viability. inhibition, % at 10 µM. 200,000 tested, 9% active. AID 1063, 2008; in the data active = inhibition above about 50%;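 note: promastigotes grown with compound for 44 hours at 28 °C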
An asterisk follows results filed as active; . = no result shown. This is a sample that favours compounds with a hit; in the whole collection about 12% have one here.

SMILES	ABCB1 inh	ABCG2 block	WT yeast gro inh	RAM network inh	Lmaj promast
CCN(Cc1ccccc1)C(=O)CSc1nc(C)cc(=O)[nH]1	1	4	8	1	-7
CCc1ccc(OC)c(-c2csc(N)n2)c1	20	20	58*	1	0
COc1ccccc1NC(=O)COC(=O)C1CCN(/C=C/C(=O)C(F)(F)F)CC1	1	6	-6	2	-3
O=C(/C=C/Nc1ccc([N+](=O)[O-])cc1Br)c1cccc2ccccc12	0	44	22	7	75*
Cc1ccc(-c2cc(C(=O)NN=C3CCCC3)c3ccccc3n2)cc1	0	0	19	4	-2
O=[N+]([O-])c1cc(S(=O)(=O)N2CCCC2)ccc1N/N=C1/CCCc2ccccc21	0	0	-1	4	7
C#CC[N+](C)(C)CCCCCCCCCC	-1	-4	9	-1	58*
CCn1c(C2CC(=O)N(c3cc(C)cc(C)c3)C2)nc2ccccc21 (stereo not drawn)	1	6	-12	2	-3
O=C(CN1C2=NCCCN2c2ccccc21)c1cccs1	0	1	12	0	-10
O=C(CSc1oc(-c2ccc(F)cc2)nc1S(=O)(=O)c1ccc(F)cc1)NCC1CCCO1 (stereo not drawn)	0	-1	-8	0	6
OCCNCc1cc(Br)ccc1OCc1ccc(Cl)cc1	2	11	3	0	93*
C=CCn1c(SCc2cccc3ccccc23)nnc1-c1cccnc1	1	4	15	-1	50*
CCOC(=O)c1ccc(S(=O)(=O)N2CCN(C(C)=O)CC2)cc1	1	6	-2	2	-3
C=C(C)C1CC=C(CN2CCC(C(=O)OCC)CC2)CC1 (stereo not drawn)	0	1	10	0	95*
CCc1nnc(NC(=O)CSc2nc3cc(OC)c(OC)cc3cc2C)s1	1	25	-1	1	13
O=C(O)c1ccc(COc2ccccc2/C=C2\NC(=O)N(Cc3ccccc3F)C2=O)cc1	-1	-2	-9	3	-3
CCN1CCN(c2ccc(NC(=O)c3ccc(F)cc3)cc2Cl)CC1	3	18	4	-1	12
Cc1ccc(-c2nnn(CC(=O)N(c3ccccc3)C(C(=O)NCC3CCCO3)c3cccs3)n2)o1 (stereo not drawn)	0	1	-1	4	3
Cc1nnc(SCC(=O)NCC(=O)Nc2ccc(F)c(F)c2F)n1Cc1ccccc1	1	2	-5	0	-5
CC(=O)c1coc2ccc(OCCN3CCCCC3)cc12	1	6	3	1	91*
CCC(=O)N1CCc2cc(Br)cc(S(=O)(=O)NCCN3CCOCC3)c21	.	.	3	.	.
CCc1ccc(C(=O)CSc2nc3ccccc3c(=O)[nH]2)cc1	0	5	27	3	98*
Cc1ccc(NC(=S)Nc2cccc3cnccc23)c(C)c1	0	2	69*	0	19
CCC(C)C(=O)Nc1nc(C)c(-c2csc(Nc3cc(OC)ccc3OC)n2)s1 (stereo not drawn)	1	0	28	4	57*
O=C(Cc1cnc2ncnn2c1)N1CCc2c([nH]c3ccccc23)C1c1ccccn1 (stereo not drawn)	0	2	14	0	-7
SMILES	ABCB1 inh	ABCG2 block	WT yeast gro inh	RAM network inh	Lmaj promast
COc1cc(C(=O)NC(CCSC)C(=O)OCC(=O)C(C)(C)C)cc(OC)c1OC (stereo not drawn)	1	3	-11	2	16
CCSc1nnc2c(n1)[nH]c1c(C)cccc12	1	3	24	3	32
Cc1cc(C)cc(N(CC(=O)NCc2ccco2)C(=O)CCC(=O)Nc2nccs2)c1	-2	6	-1	2	78*
CCO[C@@H]1OC(C(=O)N2CCCCCCC2)=C[C@H](C2CCCCC2)[C@H]1CCCO	1	3	29	-1	7
COc1ccccc1NC(=S)N(CCCN1CCOCC1)Cc1cn(C)c2ccccc12	4	1	11	2	68*
CCN(CC)S(=O)(=O)c1cccc(NC(=O)C(=O)c2c(-c3ccccc3)cc3ccccn23)c1	1	2	18	9.9*	98*
O=C(c1ccccc1)N1CCN(c2ncnc3sc4c(c23)CCC4)CC1	2	5	10	3	63*
Cc1ccc(Cl)cc1NC(=S)N1CCC(c2ccccc2)C1 (stereo not drawn)	0	3	59*	4	19
O=C(NCCCn1ccnc1)c1cccc(S(=O)(=O)NCc2ccccc2)c1	0	0	-9	0	-5
O=C1CC(c2ccco2)c2ccc3ccccc3c2N1 (stereo not drawn)	0	1	2	3	-6
Cc1ccc(C)c(NC(=O)c2ccccc2O)c1	1	7	49	0	16
C=CCNC(=S)N(C1CCCCC1)C1CCCCC1	0	4	72*	-1	5
Cc1cc(=O)[nH]c(N=N/C(=N/Nc2ccccc2C)c2ccccc2)n1	.	.	23	8	98*
CCOc1ccc(S(=O)(=O)N(CC(=O)NC2CCCCC2C)Cc2ccco2)cc1 (stereo not drawn)	1	3	28	5	87*
CSc1nc2cc(Oc3cccc(Cl)c3Cl)c(Cl)cc2[nH]1	.	.	85*	.	.
N#Cc1ccc(NC(=S)NC(=O)CCc2ccc(S(=O)(=O)N3CCOCC3)cc2)cc1	0	0	-9	4	-3
CCC(=O)Nc1cccc(-n2nnnc2SCC(=O)c2ccc(C)c(C)c2)c1	.	7	-18	1	99*
O=c1c2ccccc2nc(SCc2ccccc2Cl)n1Cc1ccccc1	1	3	69*	8.9*	18
CC1CCCN(CCC(=O)Nc2ccccc2)C1 (stereo not drawn)	1	3	-9	2	-1
CC1=CC(=O)C=C(C)C1=NOc1ccccc1[N+](=O)[O-]	0	3	17	1	35
CCCSc1nc(N)nc(-c2cccs2)c1C#N	1	3	14	0	16
Cc1cc(OCCNCCO)cc(C)c1Cl	0	3	-3	1	66*
